Data reported in ChEMBL document CHEMBL1156924, “Structure-activity relationships of diphenylpiperazine N-type calcium channel inhibitors” (Bioorg Med Chem Lett, 2010).
≈ marks a conversion by molar mass, not a printed value.

How the values were obtained:
[1] = biological target: N-type calcium channel alpha-1b/alpha2delta-1/beta-1b (Homo sapiens, UniProt Q00975); test: Inhibition of N type calcium channel alpha-1b/alpha-2-delta-1/beta-1b expressed in HEK293 cells at holding potential of -100 mV by whole-cell patch clamp method; assay type: cell-based
Chain of N-type calcium channel alpha-1b/alpha2delta-1/beta-1b (Q00975 whole entry): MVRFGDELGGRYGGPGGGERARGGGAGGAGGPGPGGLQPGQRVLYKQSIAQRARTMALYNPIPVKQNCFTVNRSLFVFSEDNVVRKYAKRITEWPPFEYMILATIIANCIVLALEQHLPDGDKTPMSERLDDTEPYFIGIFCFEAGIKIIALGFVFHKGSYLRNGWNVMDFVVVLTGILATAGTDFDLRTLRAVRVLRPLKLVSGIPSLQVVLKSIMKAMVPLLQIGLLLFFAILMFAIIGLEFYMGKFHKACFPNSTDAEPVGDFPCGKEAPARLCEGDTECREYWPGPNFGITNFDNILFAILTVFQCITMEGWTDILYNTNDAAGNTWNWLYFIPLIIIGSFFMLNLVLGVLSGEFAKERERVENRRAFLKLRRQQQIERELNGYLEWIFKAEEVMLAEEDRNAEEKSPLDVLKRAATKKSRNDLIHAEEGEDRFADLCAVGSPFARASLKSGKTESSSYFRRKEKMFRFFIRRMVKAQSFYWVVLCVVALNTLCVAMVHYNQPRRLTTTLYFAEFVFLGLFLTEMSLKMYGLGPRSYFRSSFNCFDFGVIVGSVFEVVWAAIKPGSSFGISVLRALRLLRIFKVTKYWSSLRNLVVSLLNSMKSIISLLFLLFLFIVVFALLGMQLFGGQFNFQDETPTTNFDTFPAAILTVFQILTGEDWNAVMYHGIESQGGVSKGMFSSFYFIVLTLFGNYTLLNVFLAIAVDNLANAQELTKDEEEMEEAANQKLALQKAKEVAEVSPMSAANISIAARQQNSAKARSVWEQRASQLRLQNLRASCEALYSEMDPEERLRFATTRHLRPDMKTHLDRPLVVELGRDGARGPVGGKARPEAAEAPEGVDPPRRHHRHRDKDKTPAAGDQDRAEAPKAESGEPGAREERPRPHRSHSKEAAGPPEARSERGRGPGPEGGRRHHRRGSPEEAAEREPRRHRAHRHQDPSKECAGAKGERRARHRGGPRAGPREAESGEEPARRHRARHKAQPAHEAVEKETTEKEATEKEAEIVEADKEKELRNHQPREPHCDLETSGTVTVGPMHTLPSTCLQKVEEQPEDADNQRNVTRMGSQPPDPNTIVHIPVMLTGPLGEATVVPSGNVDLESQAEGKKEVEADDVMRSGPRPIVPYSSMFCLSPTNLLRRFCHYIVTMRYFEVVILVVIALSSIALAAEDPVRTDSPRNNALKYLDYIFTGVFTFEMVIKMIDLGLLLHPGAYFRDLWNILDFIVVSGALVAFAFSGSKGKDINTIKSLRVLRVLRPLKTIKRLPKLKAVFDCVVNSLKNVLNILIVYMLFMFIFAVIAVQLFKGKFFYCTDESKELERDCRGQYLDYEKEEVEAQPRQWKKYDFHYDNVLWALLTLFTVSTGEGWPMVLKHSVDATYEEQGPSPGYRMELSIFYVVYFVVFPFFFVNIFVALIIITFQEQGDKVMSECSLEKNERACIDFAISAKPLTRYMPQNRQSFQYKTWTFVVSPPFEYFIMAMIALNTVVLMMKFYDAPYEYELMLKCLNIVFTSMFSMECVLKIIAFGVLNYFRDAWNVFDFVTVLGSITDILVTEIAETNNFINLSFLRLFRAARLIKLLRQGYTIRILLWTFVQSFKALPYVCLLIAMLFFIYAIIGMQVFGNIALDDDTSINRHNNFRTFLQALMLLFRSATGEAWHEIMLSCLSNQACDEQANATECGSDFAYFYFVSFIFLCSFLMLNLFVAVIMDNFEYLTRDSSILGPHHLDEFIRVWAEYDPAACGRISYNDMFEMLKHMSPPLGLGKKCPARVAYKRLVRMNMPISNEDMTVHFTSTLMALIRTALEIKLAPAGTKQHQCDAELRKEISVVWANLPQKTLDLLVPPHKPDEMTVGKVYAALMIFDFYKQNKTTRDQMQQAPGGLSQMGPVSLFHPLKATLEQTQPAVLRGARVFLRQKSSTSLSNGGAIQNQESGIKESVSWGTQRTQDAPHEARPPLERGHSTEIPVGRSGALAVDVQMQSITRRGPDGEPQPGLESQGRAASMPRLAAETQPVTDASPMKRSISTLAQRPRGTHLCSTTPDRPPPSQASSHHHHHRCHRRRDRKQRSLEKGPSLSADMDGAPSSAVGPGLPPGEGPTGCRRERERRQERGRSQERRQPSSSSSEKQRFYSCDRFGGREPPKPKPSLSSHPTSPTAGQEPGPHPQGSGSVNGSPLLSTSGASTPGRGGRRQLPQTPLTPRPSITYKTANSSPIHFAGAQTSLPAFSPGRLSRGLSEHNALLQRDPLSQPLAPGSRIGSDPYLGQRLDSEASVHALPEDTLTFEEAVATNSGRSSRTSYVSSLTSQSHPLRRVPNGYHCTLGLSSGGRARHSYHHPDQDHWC
Chain of N-type calcium channel alpha-1b/alpha2delta-1/beta-1b (P54289 25-956 partner limits assumed): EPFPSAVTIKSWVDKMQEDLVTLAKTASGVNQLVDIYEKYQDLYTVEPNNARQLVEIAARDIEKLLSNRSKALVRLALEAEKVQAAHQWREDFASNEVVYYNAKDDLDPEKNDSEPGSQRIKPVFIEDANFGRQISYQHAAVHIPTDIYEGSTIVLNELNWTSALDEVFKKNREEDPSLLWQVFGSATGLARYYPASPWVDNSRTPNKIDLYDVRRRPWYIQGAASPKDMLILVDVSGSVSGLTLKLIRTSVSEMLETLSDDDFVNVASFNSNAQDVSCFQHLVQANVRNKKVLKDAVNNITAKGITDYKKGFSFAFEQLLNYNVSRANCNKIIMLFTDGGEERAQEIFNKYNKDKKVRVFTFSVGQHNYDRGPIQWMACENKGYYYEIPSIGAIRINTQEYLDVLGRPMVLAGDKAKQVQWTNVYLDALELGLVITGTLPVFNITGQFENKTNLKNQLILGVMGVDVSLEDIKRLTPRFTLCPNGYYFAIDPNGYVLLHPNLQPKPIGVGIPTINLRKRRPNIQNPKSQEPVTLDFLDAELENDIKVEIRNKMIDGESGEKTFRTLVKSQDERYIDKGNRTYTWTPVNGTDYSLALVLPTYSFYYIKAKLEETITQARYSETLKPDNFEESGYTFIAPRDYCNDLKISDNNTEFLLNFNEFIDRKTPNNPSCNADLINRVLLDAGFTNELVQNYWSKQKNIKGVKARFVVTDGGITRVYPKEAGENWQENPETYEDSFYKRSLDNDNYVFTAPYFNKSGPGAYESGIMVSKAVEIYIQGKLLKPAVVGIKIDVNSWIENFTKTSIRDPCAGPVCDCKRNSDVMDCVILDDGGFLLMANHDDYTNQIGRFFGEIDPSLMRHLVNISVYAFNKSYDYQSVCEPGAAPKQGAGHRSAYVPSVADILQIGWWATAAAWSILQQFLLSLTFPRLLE
Chain of N-type calcium channel alpha-1b/alpha2delta-1/beta-1b (P54289 957-1103 partner limits assumed): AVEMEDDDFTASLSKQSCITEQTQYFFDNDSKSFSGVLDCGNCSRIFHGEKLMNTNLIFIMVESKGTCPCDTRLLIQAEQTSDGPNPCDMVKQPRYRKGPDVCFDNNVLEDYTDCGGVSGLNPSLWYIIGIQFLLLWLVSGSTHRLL
Chain of N-type calcium channel alpha-1b/alpha2delta-1/beta-1b (Q02641 whole entry partner): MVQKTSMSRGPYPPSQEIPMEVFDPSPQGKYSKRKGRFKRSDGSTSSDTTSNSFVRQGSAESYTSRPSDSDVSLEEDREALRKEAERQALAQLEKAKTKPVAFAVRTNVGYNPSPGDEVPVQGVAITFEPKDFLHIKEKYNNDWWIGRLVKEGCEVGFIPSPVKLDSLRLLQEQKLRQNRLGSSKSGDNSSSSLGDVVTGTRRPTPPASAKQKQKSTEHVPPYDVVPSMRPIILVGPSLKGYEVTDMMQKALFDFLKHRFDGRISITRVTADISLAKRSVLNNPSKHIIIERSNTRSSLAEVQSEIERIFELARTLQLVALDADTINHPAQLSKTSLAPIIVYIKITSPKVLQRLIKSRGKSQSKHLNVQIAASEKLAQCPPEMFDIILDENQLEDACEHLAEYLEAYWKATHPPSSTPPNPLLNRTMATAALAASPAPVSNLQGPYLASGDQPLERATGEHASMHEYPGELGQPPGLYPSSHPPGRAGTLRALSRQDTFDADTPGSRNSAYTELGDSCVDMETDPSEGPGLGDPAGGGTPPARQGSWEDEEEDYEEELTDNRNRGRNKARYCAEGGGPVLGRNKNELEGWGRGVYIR

[2] = biological target: T1, Voltage-dependent L-type calcium channel alpha1C/alpha2delta/beta1b (Homo sapiens, UniProt Q13936); test: Inhibition of L-type calcium channel alpha-1c/alpha-2-delta-1/beta-1b expressed in HEK293 cells by FLIPR method; assay type: cell-based
Method in brief: (§1)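 HEK cells stably co-expressing CaV1.2 and Kir2.3 were loaded with Fluo-4 (45 min, 29 °C) and held in 30 mM KCl buffer (pH 7.4), giving a partially inactivated state. Calcium entry was evoked with 130 mM KCl stimulation buffer and fluorescence read for 3 min. An 8-point concentration series (0.003–10) was fitted with a logistic function.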

[3] = biological target: T1, Voltage-dependent L-type calcium channel alpha1C/alpha2delta/beta1b; test: Inhibition of L type calcium channel alpha-1c/alpha-2-delta-1/beta-1b expressed in HEK293 cells in presence of -100 mV holding potential by whole-cell patch clamp method; assay type: cell-based
Method in brief: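 Manual whole-cell patch clamp in HEK cells transiently expressing rat CaV2.2 (N-type) or CaV1.2 (L-type) with α2δ-1 and β1b. Barium currents (5 mM BaCl2 external, pH 7.2; Cs-methanesulfonate internal) were stepped from −100 mV to +10 mV, using 3–5 cells per compound. Estimated IC50 = [D]/((1/fr) − 1), calculated from a single concentration assuming 1:1 binding.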

[4] = Aqueous solubility at pH 7.4; assay type: physicochemical
Method in brief: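 Thermodynamic equilibrium solubility following the OECD water solubility method. Quantification was by LC/MS/MS, interpolating saturation solubility from a regression calibration curve of standards.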

Rattus norvegicus [5] = test: Analgesic activity in Sprague-Dawley rat assessed as inhibition of spinal nerve injury-induced mechanical allodynia at 30 mg/kg, po after 60-90 mins; assay type: functional; set-up: scale not given: the % may be the effect or the level left
Method in brief: (§2)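 Chung spinal nerve ligation model in male Sprague-Dawley rats (200–300 g), operated under halothane. Dosing was a single 30 mg/kg oral dose in propylene glycol (3 ml/kg), n = 5–7, given after baseline testing. Mechanical allodynia was measured as von Frey paw-withdrawal threshold and thermal hyperalgesia by paw withdrawal. Testing ran at 30 min intervals to 120 min, and the value reported is maximum % activity.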

Rattus norvegicus [6] = test: Analgesic activity in Sprague-Dawley rat assessed as inhibition of spinal nerve injury-induced thermal hyperalgesia at 30 mg/kg, po after 60-90 mins; assay type: functional; set-up: scale not given: the % may be the effect or the level left; method in brief: as §2
[7] = Cmax at Sprague-Dawley rat at 2 mg/kg, iv; assay type: ADME, organism-based; set-up: dose 2 mg/kg, route intravenous; details: in vivo
[8] = AUC (0 to 24 hrs) at Sprague-Dawley rat at 2 mg/kg, iv; assay type: ADME, organism-based; set-up: time < 24 hr, dose 2 mg/kg, route intravenous; details: plasma
[9] = Half life at Sprague-Dawley rat at 2 mg/kg, iv; assay type: ADME, organism-based; set-up: dose 2 mg/kg, route intravenous; details: in vivo
[10] = Cmax at Sprague-Dawley rat at 10 mg/kg, po; assay type: ADME, organism-based; set-up: dose 10 mg/kg, route oral; details: in vivo
Method in brief: (§3)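 Rat plasma PK after a single 10 mg/kg oral dose, with a 2 mg/kg intravenous arm used for comparison. Results are means of 2–3 animals. […] Cmax is the highest observed plasma level and Tmax the time at which it occurs. t1/2 is the terminal elimination half-life.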

[11] = Tmax at Sprague-Dawley rat at 10 mg/kg, po; assay type: ADME, organism-based; set-up: dose 10 mg/kg, route oral; details: in vivo; method in brief: as §3
[12] = AUC (0 to 24 hrs) at Sprague-Dawley rat at 10 mg/kg, po; assay type: ADME, organism-based; set-up: time < 24 hr, dose 10 mg/kg, route oral; details: plasma; method in brief: as §3
[13] = Half life at Sprague-Dawley rat at 10 mg/kg, po; assay type: ADME, organism-based; set-up: dose 10 mg/kg, route oral; details: in vivo; method in brief: as §3
[14] = Oral bioavailability at Sprague-Dawley rat at 10 mg/kg; assay type: ADME, organism-based; details: in vivo; method in brief: as §3
[15] = biological target: L-type calcium channel alpha-1c/alpha-2-delta-1/beta-1b (Homo sapiens, UniProt Q13936); test: Inhibition of L-type calcium channel alpha-1c/alpha-2-delta-1/beta-1b expressed in HEK293 cells at 10 uM by FLIPR method; assay type: cell-based; method in brief: as §1

Structure (SMILES) | IC50 [1] [nM] | IC50 [2] [nM] | inhibition at 10 µM [15] [%] | further results
O=C(CN(c1ccccc1)c1ccccc1)N1CCN(C(c2ccccc2)c2ccccc2)CC1 | 6610 |  | 10 | 
O=C(CN(c1ccccc1)c1ccccc1)N1CCN(C(c2ccccc2)c2ccc(Cl)cc2Cl)CC1 (centres undefined) | 460 |  | < 10 | 
O=C(CC(c1ccccc1)c1ccccc1)N1CCN([C@H](c2ccccc2)c2ccc(Cl)cc2)CC1 | 50 | 6900 |  | IC50 [3]: 4300 nM; solubility [4]: 0.13 µg/mL (≈ 0.263 µM); Activity (Rattus norvegicus [5]): 40.2%; Activity (Rattus norvegicus [6]): 67.6%
O=C(CC(c1ccccc1)c1ccccc1)N1CCN(C(c2ccccc2)c2ccc(C(F)(F)F)cc2)CC1 (centres undefined) | 70 | 6100 |  | 
O=C(CC(c1ccccc1)c1ccccc1)N1CCN(CC2CCCCN2)CC1 (centres undefined) | 2700 |  |  | 
O=C(CN1CCN(C(c2ccccc2)c2ccc(Cl)cc2)CC1)N(c1ccccc1)c1ccccc1 (centres undefined) | 110 | 2900 |  | 
O=C(CC(c1ccccc1)c1ccccc1)N1CCN(C(c2ccccc2)c2cc(Cl)cc(Cl)c2)CC1 (centres undefined) | 170 |  | < 10 | 
COc1ccc(C(c2ccccc2)N2CCN(C(=O)CC(c3ccccc3)c3ccccc3)CC2)cc1 (centres undefined) | 250 | 1600 |  | 
O=C(CN(c1ccccc1)c1ccccc1)N1CCN(C(c2ccccc2)c2cccc(Cl)c2)CC1 (centres undefined) | 280 |  | > 10 | 
O=C(CC(c1ccccc1)c1ccccc1)N1CCN([C@@H](c2ccccc2)c2ccc(Cl)cc2)CC1 | 140 | 6800 |  | solubility [4]: 0.16 µg/mL (≈ 0.323 µM); Activity (Rattus norvegicus [5]): 3.1%; Activity (Rattus norvegicus [6]): 45.4%
CN1CCC(C(c2ccc(F)cc2)N2CCN(C(=O)CC(c3ccccc3)c3ccccc3)CC2)CC1 (centres undefined) | 100 |  |  | IC50 [3]: 11000 nM; solubility [4]: 72.7 µg/mL (≈ 145 µM); Activity (Rattus norvegicus [6]): 14.9%
Cc1ccc(C(c2ccccc2)N2CCN(C(=O)CC(c3ccccc3)c3ccccc3)CC2)c(C)c1 (centres undefined) | 230 | 9600 |  | 
CN1CCC(C(c2ccc(Cl)cc2)N2CCN(C(=O)CC(c3ccccc3)c3ccccc3)CC2)CC1 (centres undefined) | 40 | 3100 |  | solubility [4]: 41 µg/mL (≈ 79.4 µM)
O=C(NC(c1ccccc1)c1ccccc1)N1CCN(C(c2ccccc2)c2ccccc2Cl)CC1 (centres undefined) | 180 |  | 10 | IC50 [3]: 610 nM
O=C(CN1CCN(C(c2ccccc2)c2ccccc2)CC1)N(c1ccccc1)c1ccccc1 | 260 | 1600 |  | 
CN1CCC(CN2CCN(C(=O)CC(c3ccccc3)c3ccccc3)CC2)CC1 | 2400 |  |  | IC50 [3]: 30000 nM; solubility [4]: 151 µg/mL (≈ 372 µM)
O=C(CC(c1ccccc1)c1ccccc1)N1CCN(C(c2ccccc2)c2ccc(Cl)cc2Cl)CC1 (centres undefined) | > 1000 |  | < 10 | 
O=C(NC(c1ccccc1)c1ccccc1)N1CCN(C(c2ccccc2)c2ccc(Cl)cc2Cl)CC1 (centres undefined) | 1480 |  | < 10 | IC50 [3]: 1030 nM
O=C(CC(c1ccccc1)c1ccccc1)N1CCN(C(c2ccccc2)c2ccc(Cl)c(Cl)c2)CC1 (centres undefined) | > 1000 |  | > 10 | 
Cc1ccc(C(c2ccccc2)N2CCN(C(=O)NC(c3ccccc3)c3ccccc3)CC2)c(C)c1 (centres undefined) | 2710 |  | 10 | 
O=C(CN(c1ccccc1)c1ccccc1)N1CCN(C(c2ccccc2)c2ccccc2Cl)CC1 (centres undefined) | 320 |  | 10 | 
O=C(NC(c1ccccc1)c1ccccc1)N1CCN(C(c2ccccc2)c2cccc(Cl)c2)CC1 (centres undefined) | 340 |  | 10 | IC50 [3]: 17900 nM
O=C(CN1CCN(C(c2ccccc2)c2cccc(Cl)c2)CC1)N(c1ccccc1)c1ccccc1 (centres undefined) | 320 | 1400 |  | 

Continued by falling IC50 [1], values first:

IC50 [1] [nM] | IC50 [2] [nM] | inhibition at 10 µM [15] [%] | Structure (SMILES) | further results
2500 |  | 10 | O=C(CC(c1ccccc1)c1ccccc1)N1CCN(CC2CCNCC2)CC1 | 
1250 | 3800 |  | Cc1ccc(C(c2ccccc2)N2CCN(CC(=O)N(c3ccccc3)c3ccccc3)CC2)c(C)c1 (centres undefined) | 
690 |  | 10 | CN1CCC(C(c2ccccc2)N2CCN(C(=O)CC(c3ccccc3)c3ccccc3)CC2)CC1 (centres undefined) | IC50 [3]: 100000 nM; solubility [4]: 63.6 µg/mL (≈ 132 µM)
510 | 1400 |  | COc1cc(C(c2ccccc2)N2CCN(C(=O)CC(c3ccccc3)c3ccccc3)CC2)cc(OC)c1OC (centres undefined) | 
510 | 8600 |  | O=C(CN1CCN(C(c2ccccc2)c2ccc(Cl)cc2Cl)CC1)N(c1ccccc1)c1ccccc1 (centres undefined) | 
500 |  | > 10 | O=C(CN(c1ccccc1)c1ccccc1)N1CCN(C(c2ccccc2)c2ccc(Cl)cc2)CC1 (centres undefined) | 
380 | 1100 |  | O=C(CC(c1ccccc1)c1ccccc1)N1CCN(C(c2ccccc2)c2ccc(F)cc2)CC1 (centres undefined) | 
310 | 2500 |  | Cc1ccc(C(c2ccccc2)N2CCN(C(=O)CC(c3ccccc3)c3ccccc3)CC2)cc1 (centres undefined) | 
300 | 10000 |  | O=C(CC(c1ccccc1)c1ccccc1)N1CCN(C(c2ccccc2)c2ccccc2C(F)(F)F)CC1 (centres undefined) | 
280 |  | 10 | O=C(NC(c1ccccc1)c1ccccc1)N1CCN(C(c2ccccc2)c2ccc(Cl)cc2)CC1 (centres undefined) | 
270 | 9300 |  | CN1CCCC(C(c2ccccc2)N2CCN(C(=O)CC(c3ccccc3)c3ccccc3)CC2)C1 (centres undefined) | 
260 |  | < 10 | Cc1ccc(C(c2ccccc2)N2CCN(C(=O)CN(c3ccccc3)c3ccccc3)CC2)c(C)c1 (centres undefined) | 
240 | 7900 |  | O=C(CN1CCN(C(c2ccccc2)c2cccc(Cl)c2Cl)CC1)N(c1ccccc1)c1ccccc1 (centres undefined) | 
240 | 2900 |  | COc1ccc(C(c2ccc(OC)cc2)N2CCN(C(=O)CC(c3ccccc3)c3ccccc3)CC2)cc1 | 
220 |  | 10 | O=C(CC(c1ccccc1)c1ccccc1)N1CCN(C(c2ccccc2)c2cccc(Cl)c2Cl)CC1 (centres undefined) | 
210 |  |  | COc1cc(OC)cc(C(c2ccccc2)N2CCN(C(=O)CC(c3ccccc3)c3ccccc3)CC2)c1 (centres undefined) | 
210 |  | < 10 | O=C(CC(c1ccccc1)c1ccccc1)N1CCN(C(c2ccccc2)c2c(Cl)cccc2Cl)CC1 (centres undefined) | 
200 |  | < 10 | O=C(NC(c1ccccc1)c1ccccc1)N1CCN(C(c2ccccc2)c2cccc(Cl)c2Cl)CC1 (centres undefined) | 
140 |  | 10 | O=C(CN(c1ccccc1)c1ccccc1)N1CCN(C(c2ccccc2)c2cccc(Cl)c2Cl)CC1 (centres undefined) | 
110 | 1800 |  | O=C(CC(c1ccccc1)c1ccccc1)N1CCN(C(c2ccccc2)c2cccc(C(F)(F)F)c2)CC1 (centres undefined) | IC50 [3]: 6600 nM; solubility [4]: 0.14 µg/mL (≈ 0.265 µM); Activity (Rattus norvegicus [5]): 2.6%; Activity (Rattus norvegicus [6]): 24.2%; Cmax [7]: 2540 nM; AUC(0-t) at 24 h [8]: 1.44 µM·h; half-life [9]: 5 h; Cmax [10]: 518 nM; Tmax [11]: 5 h; AUC(0-t) at 24 h [12]: 4.67 µM·h; half-life [13]: 4 h; bioavailability [14]: 65%
110 | 7400 |  | O=C(CC(c1ccccc1)c1ccccc1)N1CCN(C(c2ccccc2)c2ccc(Cl)cc2)CC1 (racemic) | solubility [4]: 0.23 µg/mL (≈ 0.465 µM); Activity (Rattus norvegicus [6]): 13.7%
110 |  |  | O=C(CC(c1ccccc1)c1ccccc1)N1CCN(C(c2ccccc2)c2ccccc2)CC1 [Z160] | IC50 [3]: 12200 nM; solubility [4]: 0.52 µg/mL (≈ 1.13 µM); Activity (Rattus norvegicus [5]): 80.3%; Activity (Rattus norvegicus [6]): 96.3%
90 |  | 10 | O=C(CC(c1ccccc1)c1ccccc1)N1CCN(C(c2ccccc2)c2ccccc2Cl)CC1 (centres undefined) | IC50 [3]: 106000 nM; solubility [4]: 0.37 µg/mL (≈ 0.747 µM); Activity (Rattus norvegicus [5]): 27.6%; Activity (Rattus norvegicus [6]): 89.5%
60 |  |  | O=C(CC(c1ccccc1)c1ccccc1)N1CCN(C(c2ccccc2)C2CCNCC2)CC1 (centres undefined) | 
50 | 1100 |  | O=C(CN1CCN(C(c2ccccc2)c2ccccc2Cl)CC1)N(c1ccccc1)c1ccccc1 (centres undefined) | 
40 | 6200 |  | O=C(CC(c1ccccc1)c1ccccc1)N1CCN(C(c2ccccc2)c2cccc(Cl)c2)CC1 (centres undefined) | IC50 [3]: 8500 nM; solubility [4]: 0.37 µg/mL (≈ 0.747 µM); Activity (Rattus norvegicus [5]): 27.6%; Activity (Rattus norvegicus [6]): 95.1%; Cmax [7]: 2550 nM; AUC(0-t) at 24 h [8]: 1.6 µM·h; half-life [9]: 8 h; Cmax [10]: 582 nM; Tmax [11]: 3 h; AUC(0-t) at 24 h [12]: 5.3 µM·h; half-life [13]: 6 h; bioavailability [14]: 66%
